ChEMBL document CHEMBL1157373, “Dual targeting of DNA gyrase and topoisomerase IV: target interactions of heteroaryl isothiazolones in Staphylococcus aureus” (Antimicrob Agents Chemother, 2007)
Converted amounts (≈) assume the structure as drawn.

Columns and labels:
Staphylococcus aureus [1] = assay: Antibacterial activity against Staphylococcus aureus BSA678 isolate with gyrA Ser84Leu, Ser85Pro and grlA Ser80Phe, Glu84Lys mutant after 24 hrs by broth microdilution method
[2] = Inhibition of Staphylococcus aureus […] topoisomerase 4 grlA S80F mutant decatenation activity assessed as unlinking of DNA microcircles from kinetoplast DNA
Method in brief: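 Recombinant S. aureus GrlA (Ser80Phe) and GrlB were mixed 1:1 molar on ice for 10 min. kDNA (0.1 μg) with 2 U enzyme, 30 min at 37°C, in 1 mM ATP, 5 mM MgCl2, 250 mM K-glutamate, 50 mM Tris pH 7.5. Reactions stopped with EDTA, run on 1% agarose-TBE and ethidium-stained, minicircles quantitated. IC50 by nonlinear regression.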

Staphylococcus aureus [3] = assay: Antibacterial activity against Staphylococcus aureus ACH-0204 isolate with gyrA Ser84Leu mutant after 24 hrs by broth microdilution method; format: functional
Method in brief: (§1)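 Broth microdilution per CLSI guidelines. MIC taken as the lowest concentration preventing visible growth at 24 h. Each MIC determined at least twice.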

Staphylococcus aureus [4] = assay: Antibacterial activity against Staphylococcus aureus ACH-0186 isolate with gyrA Ser84Leu and grlA Ser80Phe, Ala116Val mutant after 24 hrs by broth microdilution method; format: functional
Staphylococcus aureus [5] = assay: Antibacterial activity against Staphylococcus aureus ACH-0216 isolate with grlA Ser80Phe mutant after 24 hrs by broth microdilution method; format: functional
Method in brief: as §1

Staphylococcus aureus [6] = assay: Antibacterial activity against Staphylococcus aureus ATCC 700699 isolate with gyrA Ser84Leu, Glu409Lys and grlA Ser80Phe mutant after 24 hrs by broth microdilution method; format: functional; conditions: ATCC 700699, 24 h
Staphylococcus aureus [7] = assay: (§2) Antibacterial activity against Staphylococcus aureus ACH-0129 isolate with gyrA Ser84Leu, Glu88Val and grlA Ser80Phe, Ala116Val mutant after 24 hrs by broth microdilution method; format: functional
Staphylococcus aureus [8] = assay: Antibacterial activity against Staphylococcus aureus ACH-0218 isolate with grlA Glu84Lys mutant after 24 hrs by broth microdilution method; format: functional
Method in brief: as §1

Staphylococcus aureus [9] = assay: Antibacterial activity against Staphylococcus aureus ACH-0221 isolate with gyrA Ser84Leu mutant after 24 hrs by broth microdilution method; format: functional
Method in brief: as §1

Staphylococcus aureus [10] = assay: Antibacterial activity against Staphylococcus aureus ACH-0206 isolate with gyrA Ser84Leu mutant after 24 hrs by broth microdilution method; format: functional
Method in brief: as §1

Staphylococcus aureus [11] = assay: Antibacterial activity against Staphylococcus aureus ACH-0141 isolate with gyrA Ser84Leu, Glu88Val and grlA Ser80Phe, Ala116Val mutant after 24 hrs by broth microdilution method; format: functional
Staphylococcus aureus [12] = assay: Antibacterial activity against Staphylococcus aureus ACH-0126 isolate with gyrA Ser84Leu and grlA Ser80Phe mutant after 24 hrs by broth microdilution method; format: functional
Staphylococcus aureus [13] = assay: Antibacterial activity against Staphylococcus aureus ACH-0192 isolate with gyrA Ser84Leu and grlA Ser80Phe, Ala116Val mutant after 24 hrs by broth microdilution method; format: functional
Staphylococcus aureus [14] = assay: Antibacterial activity against Staphylococcus aureus ACH-0210 isolate with gyrA Ser84Leu and grlA Ser80Phe mutant after 24 hrs by broth microdilution method; format: functional
Staphylococcus aureus [15] = assay: Antibacterial activity against Staphylococcus aureus ACH-0231 isolate with gyrA Ser84Leu, Glu88Lys and grlA Ser80Tyr, Glu84Gly mutant after 24 hrs by broth microdilution method; format: functional
Staphylococcus aureus [16] = assay: Antibacterial activity against Staphylococcus aureus ACH-0201 isolate with gyrA Ser84Leu, Glu88Val and grlA Ser80Phe, Ala116Val mutant after 24 hrs by broth microdilution method; format: functional
[17] = Inhibition of Staphylococcus aureus wild-type topoisomerase 4 decatenation activity assessed as unlinking of DNA microcircles from kinetoplast DNA
Method in brief: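 S. aureus topo IV reconstituted from His-purified recombinant GrlA and GrlB (E. coli BL21(DE3)pLysS expression), mixed 1:1 molar on ice 10 min. 0.1 μg catenated kDNA with 2 U enzyme, 30 min at 37°C in 1 mM ATP, 5 mM DTT, 5 mM MgCl2, 50 μg/ml BSA, 50 mM Tris-HCl pH 7.5, 250 mM potassium glutamate. Products on 1% agarose gel, ethidium-stained, quantitated; IC50 by nonlinear regression.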

Staphylococcus aureus [18] = assay: Antibacterial activity against Staphylococcus aureus ATCC 29213 after 24 hrs by broth microdilution method; format: functional; conditions: ATCC 29213, 24 h
Method in brief: as §1

Staphylococcus aureus [19] = assay: Antibacterial activity against Staphylococcus aureus NY2746 isolate with gyrA Ser84Leu and grlA Ser80Phe mutant after 24 hrs by broth microdilution method; format: functional
Staphylococcus aureus [20] = assay: Antibacterial activity against Staphylococcus aureus ACH-0203 isolate with gyrA Ser84Leu and grlA Ser80Phe, Ala116Val mutant after 24 hrs by broth microdilution method; format: functional
Method in brief: as §1

Staphylococcus aureus [21] = assay: Antibacterial activity against Staphylococcus aureus BSA643 isolate with gyrA Ser84Leu and grlA Ser80Tyr, Glu84Gly mutant after 24 hrs by broth microdilution method; format: functional
Staphylococcus aureus [22] = assay: as §2; format: functional; remark: listed apart in the source
Staphylococcus aureus [23] = assay: Antibacterial activity against Staphylococcus aureus ATCC 33591 isolate after 24 hrs by broth microdilution method; format: functional; conditions: ATCC 33591, 24 h
Method in brief: as §1

DNA gyrase subunit A = DNA gyrase subunit A (Staphylococcus aureus, UniProt P20831, S84L); assay: Inhibition of Staphylococcus aureus DNA gyrase gyrA S84L mutant supercoiling activity assessed as effect on conversion of relaxed pBR322 DNA to supercoiled form

COc1c(N2C[C@@H]3CCCN[C@@H]3C2)c(F)cc2c(=O)c(C(=O)O)cn(C3CC3)c12 [MOXIFLOXACIN]
MIC (Staphylococcus aureus [1]): > 64 µg/mL | IC50 [2]: 11.9 µM | MIC (Staphylococcus aureus [3]): 0.125 µg/mL (≈ 0.311 µM) | MIC (Staphylococcus aureus [4]): 16 µg/mL (≈ 39.9 µM) | MIC (Staphylococcus aureus [5]): 0.25 µg/mL (≈ 0.623 µM) | MIC (Staphylococcus aureus [6]): 4 µg/mL (≈ 9.96 µM) | MIC (Staphylococcus aureus [7]): 8 µg/mL (≈ 19.9 µM) | MIC (Staphylococcus aureus [8]): 0.25 µg/mL (≈ 0.623 µM) | MIC (Staphylococcus aureus [9]): 0.5 µg/mL (≈ 1.25 µM) | MIC (Staphylococcus aureus [10]): 0.125 µg/mL (≈ 0.311 µM) | MIC (Staphylococcus aureus [11]): 16 µg/mL (≈ 39.9 µM) | MIC (Staphylococcus aureus [12]): 4 µg/mL (≈ 9.96 µM) | MIC (Staphylococcus aureus [13]): 16 µg/mL (≈ 39.9 µM) | MIC (Staphylococcus aureus [14]): 4 µg/mL (≈ 9.96 µM) | MIC (Staphylococcus aureus [15]): 32 µg/mL (≈ 79.7 µM) | MIC (Staphylococcus aureus [16]): 16 µg/mL (≈ 39.9 µM) | IC50 [17]: 1 µM | MIC (Staphylococcus aureus [18]): 0.06 µg/mL (≈ 0.149 µM) | MIC (Staphylococcus aureus [19]): 8 µg/mL (≈ 19.9 µM) | MIC (Staphylococcus aureus [20]): 32 µg/mL (≈ 79.7 µM) | MIC (Staphylococcus aureus [21]): 16 µg/mL (≈ 39.9 µM)

O=C(O)c1cn(C2CC2)c2cc(N3CCNCC3)c(F)cc2c1=O [CIPROFLOXACIN]
MIC (Staphylococcus aureus [1]): 128 µg/mL (≈ 386 µM) | IC50 [2]: > 40 µM | MIC (Staphylococcus aureus [3]): 0.5 µg/mL (≈ 1.51 µM) | MIC (Staphylococcus aureus [5]): 2 µg/mL (≈ 6.04 µM) | MIC (Staphylococcus aureus [8]): 2 µg/mL (≈ 6.04 µM) | MIC (Staphylococcus aureus [9]): 1 µg/mL (≈ 3.02 µM) | MIC (Staphylococcus aureus [10]): 0.5 µg/mL (≈ 1.51 µM) | IC50 [17]: 3 µM | MIC (Staphylococcus aureus [18]): 0.25 µg/mL (≈ 0.754 µM) | MIC (Staphylococcus aureus [20]): 128 µg/mL (≈ 386 µM)

COc1c(-c2cc(C)nc(C)c2)c(F)cc2c(=O)c3c(=O)[nH]sc3n(C3CC3)c12
MIC (Staphylococcus aureus [1]): 0.5 µg/mL (≈ 1.22 µM) | MIC (Staphylococcus aureus [22]): 0.5 µg/mL (≈ 1.22 µM) | IC50 [2]: 9.3 µM | MIC (Staphylococcus aureus [3]): 0.016 µg/mL (≈ 0.0389 µM) | MIC (Staphylococcus aureus [23]): 0.004 µg/mL (≈ 0.00972 µM) | MIC (Staphylococcus aureus [4]): 0.25 µg/mL (≈ 0.608 µM) | MIC (Staphylococcus aureus [5]): 0.008 µg/mL (≈ 0.0194 µM) | MIC (Staphylococcus aureus [6]): 0.125 µg/mL (≈ 0.304 µM) | MIC (Staphylococcus aureus [7]): 0.5 µg/mL (≈ 1.22 µM) | MIC (Staphylococcus aureus [8]): 0.004 µg/mL (≈ 0.00972 µM) | MIC (Staphylococcus aureus [9]): 0.03 µg/mL (≈ 0.0729 µM) | IC50 (DNA gyrase subunit A): 21.5 µM | MIC (Staphylococcus aureus [10]): 0.015 µg/mL (≈ 0.0365 µM) | MIC (Staphylococcus aureus [11]): 2 µg/mL (≈ 4.86 µM) | MIC (Staphylococcus aureus [12]): 0.125 µg/mL (≈ 0.304 µM) | MIC (Staphylococcus aureus [13]): 1 µg/mL (≈ 2.43 µM) | MIC (Staphylococcus aureus [14]): 0.125 µg/mL (≈ 0.304 µM) | MIC (Staphylococcus aureus [15]): 1 µg/mL (≈ 2.43 µM) | MIC (Staphylococcus aureus [16]): 1 µg/mL (≈ 2.43 µM) | IC50 [17]: 0.8 µM | MIC (Staphylococcus aureus [18]): 0.004 µg/mL (≈ 0.00972 µM) | MIC (Staphylococcus aureus [19]): 0.25 µg/mL (≈ 0.608 µM) | MIC (Staphylococcus aureus [20]): 1 µg/mL (≈ 2.43 µM) | MIC (Staphylococcus aureus [21]): 0.125 µg/mL (≈ 0.304 µM)

CO/N=C1\CN(c2nc3c(cc2F)c(=O)c(C(=O)O)cn3C2CC2)CC1CN (stereo not drawn) [GEMIFLOXACIN]
MIC (Staphylococcus aureus [1]): 64 µg/mL (≈ 164 µM) | IC50 [2]: 9.8 µM | MIC (Staphylococcus aureus [3]): 0.125 µg/mL (≈ 0.321 µM) | MIC (Staphylococcus aureus [23]): 0.06 µg/mL (≈ 0.154 µM) | MIC (Staphylococcus aureus [4]): 4 µg/mL (≈ 10.3 µM) | MIC (Staphylococcus aureus [5]): 0.125 µg/mL (≈ 0.321 µM) | MIC (Staphylococcus aureus [6]): 4 µg/mL (≈ 10.3 µM) | MIC (Staphylococcus aureus [7]): 8 µg/mL (≈ 20.5 µM) | MIC (Staphylococcus aureus [8]): 0.125 µg/mL (≈ 0.321 µM) | MIC (Staphylococcus aureus [9]): 0.5 µg/mL (≈ 1.28 µM) | IC50 (DNA gyrase subunit A): > 300 µM | MIC (Staphylococcus aureus [10]): 0.125 µg/mL (≈ 0.321 µM) | MIC (Staphylococcus aureus [11]): 4 µg/mL (≈ 10.3 µM) | MIC (Staphylococcus aureus [12]): 4 µg/mL (≈ 10.3 µM) | MIC (Staphylococcus aureus [13]): 8 µg/mL (≈ 20.5 µM) | MIC (Staphylococcus aureus [14]): 4 µg/mL (≈ 10.3 µM) | MIC (Staphylococcus aureus [15]): > 64 µg/mL | MIC (Staphylococcus aureus [16]): 8 µg/mL (≈ 20.5 µM) | IC50 [17]: 0.4 µM | MIC (Staphylococcus aureus [18]): 0.03 µg/mL (≈ 0.077 µM) | MIC (Staphylococcus aureus [19]): 32 µg/mL (≈ 82.2 µM) | MIC (Staphylococcus aureus [20]): 32 µg/mL (≈ 82.2 µM) | MIC (Staphylococcus aureus [21]): 32 µg/mL (≈ 82.2 µM)
